What all share (format): biochemical
The target in one test is bovine eNOS (Bos taurus, UniProt P29473). Description: Nitric oxide hemoglobin capture assay, eNOS. The note with it: for selectivity n/e: ratio of Ki (eNOS) to Ki (nNOS).
A further test deals with rat nNOS (Rattus norvegicus, UniProt P29476). Description: Nitric oxide hemoglobin capture assay, nNOS. Summed up: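 Recombinant rat nNOS was expressed in E. coli. Assays ran at room temperature in 100 mM Hepes pH 7.4 with 10 µM L-arginine, 1.6 mM CaCl2, 11.6 µg/mL calmodulin, 100 µM DTT, 100 µM NADPH, 6.5 µM H4B and 3.0 µM oxyhemoglobin. Enzyme addition started the reaction, and initial rates came from NO-hemoglobin formation at 401 nm over 60 sec. Ki = IC50/(1+[S]/Km), Km 1.3 µM.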
Sequence of rat nNOS (P29476 whole entry): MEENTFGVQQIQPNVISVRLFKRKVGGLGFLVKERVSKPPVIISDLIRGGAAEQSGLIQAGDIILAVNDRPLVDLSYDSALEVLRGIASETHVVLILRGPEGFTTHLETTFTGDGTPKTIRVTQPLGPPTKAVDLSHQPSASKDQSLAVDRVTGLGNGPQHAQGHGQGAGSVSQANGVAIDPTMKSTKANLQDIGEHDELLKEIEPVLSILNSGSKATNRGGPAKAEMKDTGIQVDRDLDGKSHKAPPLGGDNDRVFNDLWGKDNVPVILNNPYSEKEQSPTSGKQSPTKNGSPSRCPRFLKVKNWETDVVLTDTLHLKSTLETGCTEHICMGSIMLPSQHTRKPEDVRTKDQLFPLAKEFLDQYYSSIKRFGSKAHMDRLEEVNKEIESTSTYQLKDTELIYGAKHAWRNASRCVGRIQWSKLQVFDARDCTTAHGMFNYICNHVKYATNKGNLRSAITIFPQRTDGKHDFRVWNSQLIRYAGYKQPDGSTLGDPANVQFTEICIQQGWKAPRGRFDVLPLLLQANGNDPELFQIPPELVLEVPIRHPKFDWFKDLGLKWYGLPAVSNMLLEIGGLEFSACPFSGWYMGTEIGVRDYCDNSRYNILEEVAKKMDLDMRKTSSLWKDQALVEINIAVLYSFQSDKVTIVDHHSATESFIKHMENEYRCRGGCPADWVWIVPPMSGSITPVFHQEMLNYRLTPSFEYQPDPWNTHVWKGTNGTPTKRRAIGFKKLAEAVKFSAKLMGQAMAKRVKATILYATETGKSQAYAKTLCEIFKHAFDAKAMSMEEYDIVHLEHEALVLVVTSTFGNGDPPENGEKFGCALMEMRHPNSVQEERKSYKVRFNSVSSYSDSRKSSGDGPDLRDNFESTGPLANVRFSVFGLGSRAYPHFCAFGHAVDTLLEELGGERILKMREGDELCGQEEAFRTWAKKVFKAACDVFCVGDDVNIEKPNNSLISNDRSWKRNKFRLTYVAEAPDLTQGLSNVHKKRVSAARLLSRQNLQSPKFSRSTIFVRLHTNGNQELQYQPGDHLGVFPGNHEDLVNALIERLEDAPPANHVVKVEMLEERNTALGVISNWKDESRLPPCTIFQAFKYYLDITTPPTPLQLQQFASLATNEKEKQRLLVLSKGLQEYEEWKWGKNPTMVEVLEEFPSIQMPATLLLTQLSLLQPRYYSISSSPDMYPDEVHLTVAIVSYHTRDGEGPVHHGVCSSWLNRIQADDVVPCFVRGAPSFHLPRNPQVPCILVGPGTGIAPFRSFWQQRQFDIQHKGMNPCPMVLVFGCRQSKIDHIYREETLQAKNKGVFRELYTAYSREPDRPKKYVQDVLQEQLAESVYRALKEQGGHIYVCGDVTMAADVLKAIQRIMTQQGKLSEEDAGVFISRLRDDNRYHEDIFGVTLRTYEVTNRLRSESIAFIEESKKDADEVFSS

A further test concerns the target murine macrophage iNOS (Mus musculus, UniProt P29477). Description: Nitric oxide hemoglobin capture assay, iNOS. The note with it: for selectivity n/i: ratio of Ki (iNOS) to Ki (nNOS).

In general, Ki refers to a dissociation constant, usually derived from enzyme kinetics or from competition with a known ligand. Read a low Ki as higher affinity.

Sequence of murine macrophage iNOS (P29477 whole entry): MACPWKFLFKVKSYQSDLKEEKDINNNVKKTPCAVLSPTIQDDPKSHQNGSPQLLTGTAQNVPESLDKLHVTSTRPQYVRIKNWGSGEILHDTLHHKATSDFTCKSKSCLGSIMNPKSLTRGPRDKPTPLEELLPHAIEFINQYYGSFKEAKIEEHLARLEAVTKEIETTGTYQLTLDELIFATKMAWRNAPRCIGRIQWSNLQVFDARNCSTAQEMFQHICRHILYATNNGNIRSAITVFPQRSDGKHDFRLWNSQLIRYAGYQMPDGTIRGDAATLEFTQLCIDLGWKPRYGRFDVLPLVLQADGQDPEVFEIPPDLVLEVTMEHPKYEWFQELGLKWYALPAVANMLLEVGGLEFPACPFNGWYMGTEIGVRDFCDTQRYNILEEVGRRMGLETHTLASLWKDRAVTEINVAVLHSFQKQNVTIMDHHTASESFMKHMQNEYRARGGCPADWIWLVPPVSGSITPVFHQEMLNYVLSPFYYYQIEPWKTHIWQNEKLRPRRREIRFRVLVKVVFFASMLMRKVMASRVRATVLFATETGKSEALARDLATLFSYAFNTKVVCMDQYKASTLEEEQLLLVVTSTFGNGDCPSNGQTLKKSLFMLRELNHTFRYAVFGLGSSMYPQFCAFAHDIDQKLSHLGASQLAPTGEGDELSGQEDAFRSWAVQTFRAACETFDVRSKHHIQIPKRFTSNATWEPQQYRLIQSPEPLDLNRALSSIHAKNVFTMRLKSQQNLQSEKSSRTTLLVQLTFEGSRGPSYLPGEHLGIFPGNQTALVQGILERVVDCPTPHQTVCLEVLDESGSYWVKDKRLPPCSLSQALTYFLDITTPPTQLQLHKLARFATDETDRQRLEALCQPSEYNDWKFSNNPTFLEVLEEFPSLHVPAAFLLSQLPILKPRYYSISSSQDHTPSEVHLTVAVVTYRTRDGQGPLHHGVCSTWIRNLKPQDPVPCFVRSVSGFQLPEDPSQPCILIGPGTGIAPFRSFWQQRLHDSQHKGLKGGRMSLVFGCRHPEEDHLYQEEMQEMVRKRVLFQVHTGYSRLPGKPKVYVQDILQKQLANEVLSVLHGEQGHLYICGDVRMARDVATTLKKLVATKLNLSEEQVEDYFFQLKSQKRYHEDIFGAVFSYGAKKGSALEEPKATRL

Consider `Cc1cc(N)nc(C[C@@H]2CNC[C@@H]2OCCNC(C)Cc2cccc(F)c2)c1.Cl` (mixture of isomers) [(±) 2e, 6-(((3R,4R)-4-(2-(((R/S)-1-(3-fluorophenyl)propan-2-yl)amino)ethoxy)pyrrolidin-3-yl)methyl)-4-methylpyridin-2-amine], for which, on bovine eNOS, the affinity, expressed as Ki, was 68 µM and the selectivity n/e is given as 1500. The same compound displayed an inhibition constant (Ki) on rat nNOS of 0.046 µM. Besides, at murine macrophage iNOS, the Ki stood at 10.2 µM and the selectivity n/i is 220.

With `Cc1cc(N)nc(C[C@@H]2CNC[C@@H]2OCCN[C@H]2C[C@@H]2c2cccc(F)c2)c1` [Compound 2b, 6-(((3R,4R)-4-(2-((1S,2R)-2-(3-Fluorophenyl)cyclopropylamino)ethoxy)pyrrolidin-3-yl)methyl)-4-methylpyridin-2-amine], the Ki at rat nNOS was 0.175 µM; on murine macrophage iNOS it was 12 µM.

Take `Cc1cccc(C2CC2NCCO[C@H]2CNC[C@H]2Cc2cc(C)cc(N)n2)c1` (mixture of isomers) [(±) 2c, 4-Methyl-6-(((3R,4R)-4-(2-((1S,2R/1R,2S)-2-m-tolylcyclopropylamino)ethoxy)pyrrolidin-3-yl)methyl)pyridin-2-amine]: the Ki on rat nNOS is 0.14 µM; on murine macrophage iNOS it was 10 µM.

On to `Cc1cc(N)nc(C[C@@H]2CNC[C@@H]2OCCNC2CC2c2cccc(Cl)c2)c1` (mixture of isomers) [(±) 2d, 6-(((3R,4R)-4-(2-((1S,2R/1R,2S)-2-(3-Clorophenyl)cyclopropylamino)ethoxy)pyrrolidin-3-yl)methyl)-4-methylpyridin-2-amine], for which, on bovine eNOS, the inhibition constant (Ki) came out at 26 µM and the selectivity n/e is given as 370. Besides, affinity at rat nNOS was put at a Ki of 0.071 µM. For the same compound, at murine macrophage iNOS, the Ki was 0.86 µM and the selectivity n/i is recorded as 12.

For the origin of these results see paper PMC3574199 (Bioorganic & medicinal chemistry, 2012).
